Experimental data from ChEMBL document CHEMBL1777764, “Synthesis and evaluation of 1-(1H-indol-3-yl)ethanamine derivatives as new antibacterial agents” (Bioorg Med Chem, 2011).
In brackets after ≈: the same amount, converted by molar mass.

Assays:
[1] = tested on: Staphylococcus epidermidis; assay: Antibacterial activity against Staphylococcus epidermidis CIP 81.55 after 18 hrs by broth microdilution method; type: functional; details: CIP 81.55, 18 h
Method in brief: (§1)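 MIC by broth microdilution per ISO 20776-1:2006 and CLSI M07-A8. Inoculum 10^6 cfu/ml in Mueller-Hinton broth with compound serially diluted, final concentrations 2 to 128 ug/ml, duplicate rows, no-drug growth control. Incubation 18 h at 37 °C. MIC taken as lowest concentration giving complete inhibition of visible growth. Each compound tested at least twice.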

[2] = tested on: Staphylococcus epidermidis; assay: Antibacterial activity against Staphylococcus epidermidis CIP 103627 after 18 hrs by broth microdilution method; type: functional; details: CIP 103627, 18 h; method in brief: as §1
Staphylococcus aureus [3] = assay: Antibacterial activity against Staphylococcus aureus CIP 103428 after 18 hrs by broth microdilution method; type: functional; details: CIP 103428, 18 h; method in brief: as §1
Staphylococcus aureus [4] = assay: Antibacterial activity against Staphylococcus aureus ATCC 6538 after 18 hrs by broth microdilution method; type: functional; details: ATCC 6538, 18 h; method in brief: as §1
KB [5] = assay: Cytotoxicity against human KB cells at 1 uM; type: cell-based
Staphylococcus aureus [6] = assay: Antibacterial activity against Staphylococcus aureus CIP 65.6 after 18 hrs by broth microdilution method; type: functional; details: CIP 65.6, 18 h; method in brief: as §1
MRC5 [7] = assay: Cytotoxicity against human MRC5 cells at 1 uM; type: cell-based; details: mrc5, 1 µM
HCT-116 [8] = assay: Cytotoxicity against human HCT116 cells at 10 uM; type: cell-based; details: hct-116, 10 µM
KB [9] = assay: Cytotoxicity against human KB cells at 10 uM; type: cell-based
HCT-116 [10] = assay: Cytotoxicity against human HCT116 cells at 1 uM; type: cell-based; details: hct-116, 1 µM
MRC5 [11] = assay: Cytotoxicity against human MRC5 cells at 10 uM; type: cell-based; details: mrc5, 10 µM
Staphylococcus aureus [12] = assay: Antibacterial activity against Staphylococcus aureus ATCC 25923 after 18 hrs by broth microdilution method; type: functional; details: ATCC 25923, 18 h; method in brief: as §1
Staphylococcus aureus [13] = assay: Antibacterial activity against Staphylococcus aureus ATCC 29213 after 18 hrs by broth microdilution method; type: functional; details: ATCC 29213, 18 h; method in brief: as §1
[14] = tested on: Staphylococcus epidermidis; assay: Antibacterial activity against Staphylococcus epidermidis ATCC 12228 after 18 hrs by broth microdilution method; type: functional; details: ATCC 12228, 18 h; method in brief: as §1
Staphylococcus aureus [15] = assay: Antibacterial activity against Staphylococcus aureus ATCC 9144 after 18 hrs by broth microdilution method; type: functional; details: ATCC 9144, 18 h; method in brief: as §1
Staphylococcus aureus [16] = assay: Antibacterial activity against vancomycin intermediate Staphylococcus aureus […] after 18 hrs by broth microdilution method; type: functional
Method in brief: (§2)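 Broth microdilution following ISO 20776-1:2006 and CLSI M07-A8, in Mueller-Hinton broth. Inoculum was 10^6 cfu/ml, with compound serial dilutions spanning 2 to 128 ug/ml and a compound-free growth control well. Plates were incubated 18 h at 37 °C. MIC was the lowest concentration giving complete inhibition of visible growth. Each compound was tested at least twice.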

Streptococcus pneumoniae [17] = assay: Antibacterial activity against Streptococcus pneumoniae ATCC 49619 after 18 hrs by broth microdilution method; type: functional; details: ATCC 49619, 18 h
Method in brief: (§3)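 MIC by broth microdilution per ISO 20776-1:2006 and CLSI M07-A8. Inoculum 10^6 cfu/ml in Mueller-Hinton broth […]. Compound serially diluted, final 2 to 128 ug/ml, duplicate rows, no-drug growth control. Read after 18 h at 37 °C as lowest concentration fully inhibiting visible growth. At least two experiments.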

Staphylococcus aureus [18] = assay: Antibacterial activity against methicillin-resistant Staphylococcus aureus CIP 65.25 after 18 hrs by broth microdilution method; type: functional; details: CIP 65.25, 18 h; method in brief: as §2
Staphylococcus aureus [19] = assay: Antibacterial activity against methicillin-resistant Staphylococcus aureus ATCC 33592 after 18 hrs by broth microdilution method; type: functional; details: ATCC 33592, 18 h; method in brief: as §2
Streptococcus pneumoniae [20] = assay: Antibacterial activity against Streptococcus pneumoniae ATCC 6303 after 18 hrs by broth microdilution method; type: functional; details: ATCC 6303, 18 h; method in brief: as §3

Row | Structure (SMILES) | MIC [1] [µg/mL] | MIC [2] [µg/mL] | MIC (Staphylococcus aureus [3]) [µg/mL] | MIC (Staphylococcus aureus [4]) [µg/mL] | Activity (KB [5]) | MIC (Staphylococcus aureus [6]) [µg/mL] | Activity (MRC5 [7]) | Activity (HCT-116 [8]) | Activity (KB [9]) | Activity (HCT-116 [10]) | Activity (MRC5 [11]) | MIC (Staphylococcus aureus [12]) [µg/mL] | MIC (Staphylococcus aureus [13]) [µg/mL] | MIC [14] [µg/mL] | MIC (Staphylococcus aureus [15]) [µg/mL] | MIC (Staphylococcus aureus [16]) [µg/mL] | MIC (Streptococcus pneumoniae [17]) [µg/mL] | MIC (Staphylococcus aureus [18]) [µg/mL] | MIC (Staphylococcus aureus [19]) [µg/mL] | MIC (Streptococcus pneumoniae [20]) [µg/mL]
1 | CC(NO)c1c[nH]c2ccc(Cl)cc12 (centres undefined) | 16 (≈ 76 µM) | 16 (≈ 76 µM) | 32 (≈ 152 µM) | 32 (≈ 152 µM) | Non-toxic | 32 (≈ 152 µM) | Non-toxic | Non-toxic | Non-toxic | Non-toxic | Non-toxic | 32 (≈ 152 µM) | 32 (≈ 152 µM) | 16 (≈ 76 µM) | 32 (≈ 152 µM) |  |  |  |  | 
2 | CC(C)(C)OC(=O)NCC(c1c[nH]c2cc(Cl)ccc12)N(O)Cc1ccccc1 (centres undefined) | 16 (≈ 38.5 µM) | 16 (≈ 38.5 µM) | 16 (≈ 38.5 µM) | 16 (≈ 38.5 µM) | Non-toxic | 16 (≈ 38.5 µM) | Non-toxic |  |  | Non-toxic |  | 16 (≈ 38.5 µM) | 16 (≈ 38.5 µM) | 16 (≈ 38.5 µM) | 16 (≈ 38.5 µM) | 16 (≈ 38.5 µM) | > 128 | 16 (≈ 38.5 µM) | 16 (≈ 38.5 µM) | > 128
3 | CC(C)CC(NO)c1c[nH]c2ccc(I)cc12 (centres undefined) | 16 (≈ 46.5 µM) | 16 (≈ 46.5 µM) | 32 (≈ 93 µM) | 32 (≈ 93 µM) | Non-toxic | 32 (≈ 93 µM) | Non-toxic | Non-toxic | Non-toxic | Non-toxic | Non-toxic | 32 (≈ 93 µM) | 32 (≈ 93 µM) | 16 (≈ 46.5 µM) | 32 (≈ 93 µM) |  |  |  |  | 
4 | CC(C)(C)OC(=O)NCC(c1c[nH]c2cc(F)ccc12)N(O)Cc1ccccc1 (centres undefined) | > 128 | > 128 | > 128 | > 128 |  | > 128 |  |  |  |  |  | > 128 | > 128 | > 128 | > 128 | > 128 | > 128 | > 128 | > 128 | > 128
5 | CC(c1c[nH]c2ccc(F)cc12)N(O)Cc1ccccc1 (centres undefined) | > 128 | > 128 | > 128 | > 128 |  | > 128 |  |  |  |  |  | > 128 | > 128 | > 128 | > 128 | > 128 | > 128 | > 128 | > 128 | > 128
6 | CC(C)(C)OC(=O)NCC(c1c[nH]c2ccc(F)cc12)N(O)Cc1ccccc1 (centres undefined) | > 128 | > 128 | > 128 | > 128 |  | > 128 |  |  |  |  |  | > 128 | > 128 | > 128 | > 128 | > 128 | > 128 | > 128 | > 128 | > 128
7 | CC(C)(C)OC(=O)NCC(c1c[nH]c2ccc(Cl)cc12)N(O)Cc1ccccc1 (centres undefined) | 16 (≈ 38.5 µM) | 16 (≈ 38.5 µM) | 16 (≈ 38.5 µM) | 16 (≈ 38.5 µM) | Non-toxic | 16 (≈ 38.5 µM) | Non-toxic |  |  | Non-toxic |  | 16 (≈ 38.5 µM) | 16 (≈ 38.5 µM) | 16 (≈ 38.5 µM) | 16 (≈ 38.5 µM) | 16 (≈ 38.5 µM) | 64 (≈ 154 µM) | 16 (≈ 38.5 µM) | 16 (≈ 38.5 µM) | 64 (≈ 154 µM)
8 | CC(c1c[nH]c2ccc(I)cc12)N(O)Cc1ccccc1 (centres undefined) | > 128 | > 128 | > 128 | > 128 |  | > 128 |  |  |  |  |  | > 128 | > 128 | > 128 | > 128 | > 128 | > 128 | > 128 | > 128 | > 128
9 | CC(C)CC(c1c[nH]c2ccc(I)cc12)N(O)Cc1ccccc1 (centres undefined) | > 128 | > 128 | > 128 | > 128 |  | > 128 |  |  |  |  |  | > 128 | > 128 | > 128 | > 128 | > 128 | > 128 | > 128 | > 128 | > 128
10 | CC(C)CC(c1c[nH]c2ccc(Br)cc12)N(O)Cc1ccccc1 (centres undefined) | > 128 | > 128 | > 128 | > 128 |  | > 128 |  |  |  |  |  | > 128 | > 128 | > 128 | > 128 | > 128 | > 128 | > 128 | > 128 | > 128
11 | CC(C)(C)OC(=O)NCC(c1c[nH]c2ccc(I)cc12)N(O)Cc1ccccc1 (centres undefined) | 8 (≈ 15.8 µM) | 8 (≈ 15.8 µM) | 8 (≈ 15.8 µM) | 8 (≈ 15.8 µM) | Non-toxic | 8 (≈ 15.8 µM) | Non-toxic |  |  | Non-toxic |  | 8 (≈ 15.8 µM) | 8 (≈ 15.8 µM) | 8 (≈ 15.8 µM) | 8 (≈ 15.8 µM) | 8 (≈ 15.8 µM) | 64 (≈ 126 µM) | 8 (≈ 15.8 µM) | 8 (≈ 15.8 µM) | 64 (≈ 126 µM)
12 | CC(C)CC(c1c[nH]c2ccc(Cl)cc12)N(O)Cc1ccccc1 (centres undefined) | > 128 | > 128 | > 128 | > 128 |  | > 128 |  |  |  |  |  | > 128 | > 128 | > 128 | > 128 | > 128 | > 128 | > 128 | > 128 | > 128
